The target of test [1] is T1, 3-hydroxy-3-methylglutaryl-coenzyme A reductase (Rattus norvegicus) (UniProt P51639).
T1 sequence (whole entry): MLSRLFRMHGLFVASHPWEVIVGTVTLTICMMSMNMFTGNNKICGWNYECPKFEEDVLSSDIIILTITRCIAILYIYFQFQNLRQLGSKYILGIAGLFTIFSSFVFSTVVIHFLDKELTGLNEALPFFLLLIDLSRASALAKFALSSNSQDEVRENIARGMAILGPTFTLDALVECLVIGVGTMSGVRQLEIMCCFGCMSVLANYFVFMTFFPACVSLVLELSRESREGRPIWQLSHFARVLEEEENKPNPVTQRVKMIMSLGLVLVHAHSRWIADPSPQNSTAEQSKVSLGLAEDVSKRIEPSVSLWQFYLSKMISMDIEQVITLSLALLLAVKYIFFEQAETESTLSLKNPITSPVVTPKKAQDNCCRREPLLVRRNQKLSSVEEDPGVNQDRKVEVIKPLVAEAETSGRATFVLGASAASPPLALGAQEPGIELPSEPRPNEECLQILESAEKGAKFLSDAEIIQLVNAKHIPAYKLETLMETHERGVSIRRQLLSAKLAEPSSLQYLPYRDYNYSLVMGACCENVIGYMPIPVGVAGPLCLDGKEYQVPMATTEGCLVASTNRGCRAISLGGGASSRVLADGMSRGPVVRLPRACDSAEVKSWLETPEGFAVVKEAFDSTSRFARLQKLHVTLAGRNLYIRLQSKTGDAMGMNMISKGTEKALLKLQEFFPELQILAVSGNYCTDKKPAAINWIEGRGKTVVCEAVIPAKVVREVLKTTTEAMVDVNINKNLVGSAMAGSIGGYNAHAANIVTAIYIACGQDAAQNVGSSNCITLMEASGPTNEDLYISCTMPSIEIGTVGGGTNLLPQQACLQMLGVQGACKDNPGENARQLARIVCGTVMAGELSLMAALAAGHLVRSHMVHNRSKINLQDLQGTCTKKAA
Briefly: Relative potency to inhibit solubilized, partially purified rat liver HMG-CoA reductase compared with that of compactin.

The target of test [2] is T2, 3-hydroxy-3-methylglutaryl-coenzyme A reductase (Rattus norvegicus, UniProt P51639).
T2 sequence (P51639 whole entry): T1 sequence (whole entry)
The experiment in a line: Inhibition of solubilized, partially purified rat liver HMG-CoA reductase. Put shortly: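 Enzyme solubilized from fresh microsomes and purified through the second ammonium sulfate precipitation. It was diluted in 100 mM phosphate, pH 7.2, to give 50 000–60 000 dpm per 100 μL in control. Assay mix (0.8 mL): phosphate pH 7.2 100 mM, MgCl2 3 mM, NADP 3 mM, glucose 6-phosphate 10 mM, G6PDH 3 units, glutathione 50 mM, [14C]HMG-CoA 0.2 mM. Compounds were added as dihydroxy acid Na salts at multiple concentrations. Incubation ran 40 min at 37 °C, stopped with HCl, then lactonized. [14C]mevalonolactone was separated on Bio-Rex 5 and counted. IC50 came from a least-squares line of % inhibition vs concentration.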

In turn, `O=C1C[C@H](O)C[C@@H](/C=C/c2cccc(Cl)c2Cl)O1` showed a Relative potency in test [1] of 0.017. The IC50 in test [2] worked out at 64400 nM.
The corresponding values for `O=C1C[C@H](O)C[C@@H](/C=C/c2c(Cl)cccc2Cl)O1` are 0.14 and 7900 nM.
`O=C1C[C@H](O)CC(CCc2c(Cl)cc(Cl)cc2OCc2ccccc2F)O1` (stereo partly specified) gave a Relative potency in test [1] of 10. This compound also displayed an IC50 in test [2] of 150 nM.
In the same order, the values of `O=C1C[C@H](O)CC(CCc2c(Cl)cc(Cl)cc2Oc2ccccc2)O1` (stereo partly specified) are 4.5 and 330 nM.
With `O=C1C[C@H](O)C[C@@H](CCc2c(Cl)cc(Cl)cc2COc2ccccc2)O1`, the Relative potency in test [1] amounted to 6. Besides, half-maximal inhibition in test [2] (IC50) was put at 390 nM.
In test [1], `Cc1cc(OCc2ccccc2)cc(C)c1/C=C/[C@@H]1C[C@@H](O)CC(=O)O1` yielded a Relative potency of 3.7. For the same compound, half-maximal inhibition in test [2] (IC50) required 620 nM.
In the case of `O=C1C[C@H](O)CC(CCc2c(Cl)cc(Cl)cc2OCc2cccc(F)c2)O1` (stereo partly specified), the Relative potency in test [1] came to 8. Also, half-maximal inhibition in test [2] (IC50) required 210 nM.
`O=C1C[C@H](O)C[C@@H](/C=C/c2c(Cl)cc(OCc3ccc(F)cc3)cc2Cl)O1`: the Relative potency in test [1] is 2.7. This compound also yielded an IC50 in test [2] of 670 nM.
